Experimental data taken from ChEMBL document CHEMBL1141391 (J Med Chem, 2007).

Columns and labels:
[1] = Inhibition of growth in epothilone A resistant 1A9-A8 T-beta-274I mutant cell line after 72 hrs by SRB assay; format: functional, cell-based; conditions: Homo sapiens, 1A9, 72 h
1A9/ptx-10 [2] = assay: Inhibition of growth in paclitaxel resistant 1A9-PTX10 F-beta-270V mutant cell line after 72 hrs by SRB assay; format: functional, cell-based; conditions: Homo sapiens, 1A9/ptx-10, 72 h
Tubulin (Homo sapiens) = Tubulin (Homo sapiens) (UniProt P68371+Q9H4B7+P0DPH7+P68366+Q13509+Q71U36+P04350+Q3ZCM7+P07437+P68363+Q9BQE3+Q6PEY2+Q13885+Q9BVA1+Q9BUF5); assay: Induction of GTP-tubulin polymerization; format: protein-complex assay
Outline: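 ED50 for induction of tubulin assembly, read by light scattering at 350 nm or by fluorescence in a 96-well format. GTP-tubulin was used unless otherwise stated. Some samples were run with GDP-tubulin and normalized to the GTP-tubulin scale. Some values are single determinations.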

1A9/ptx-10 [3] = assay: Relative resistance, IC50 for 1A9-PTX10 F-beta-270V mutant/IC50 for 1A9; format: functional, Homo sapiens
1A9 [4] = assay: Inhibition of growth in 1A9 cell line after 72 hrs; format: functional, cell-based; conditions: Homo sapiens, 1A9, 72 h
PC-3 = assay: Cytotoxicity against PC3 cell line by MTT assay; format: cell-based; conditions: Homo sapiens
1A9 [5] = assay: Relative resistance, IC50 for 1A9-A8 A8 T-beta-274I mutant/IC50 for 1A9; format: functional, Homo sapiens
A2780 = assay: Cytotoxicity against A2780 cell line; format: cell-based; conditions: Homo sapiens

| Compound | IC50 [1] | IC50 (1A9/ptx-10 [2]) | ED50 (Tubulin (Homo sapiens)) | Ratio IC50 (1A9/ptx-10 [3]) | IC50 (1A9 [4]) | IC50 (PC-3) | Ratio IC50 (1A9 [5]) | IC50 (A2780) |
| --- | --- | --- | --- | --- | --- | --- | --- | --- |
| C=CCCC(=O)O[C@@]12CO[C@@H]1C[C@H](O)[C@@]1(C)C(=O)[C@H](OC(C)=O)C3=C(C)[C@@H](OC(=O)[C@H](O)[C@@H](NC(=O)c4ccccc4)c4ccccc4OCC=C)C[C@@](O)([C@@H](OC(=O)c4ccccc4)[C@H]21)C3(C)C | 148 nM | 65 nM | 420 nM | 18 | 1.8 nM | 128 nM | 82 | 770 nM |
| CC(=O)O[C@H]1C(=O)[C@@]2(C)[C@@H]3[C@H](OC(=O)c4ccccc4)[C@]4(O)C[C@H](OC(=O)[C@H](O)[C@@H](NC(=O)c5ccccc5)c5ccccc5OCC/C=C/C(=O)O[C@]35CO[C@@H]5C[C@@H]2O)C(C)=C1C4(C)C | 46.4 nM | 157 nM | 670 nM | 9.2 | 12.2 nM | 16 nM | 3.8 | 20 nM |
| C=CCCC(=O)O[C@@]12CO[C@@H]1C[C@H](O)[C@@]1(C)C(=O)[C@H](OC(C)=O)C3=C(C)[C@@H](OC(=O)[C@H](O)[C@@H](NC(=O)c4ccccc4)c4cccc(C=C)c4)C[C@@](O)([C@@H](OC(=O)c4ccccc4)[C@H]21)C3(C)C | 137 nM | 42 nM | 490 nM | 5.5 | 13.7 nM | 55 nM | 10 | 350 nM |
| COc1cccc(C(=O)O[C@H]2[C@@H]3[C@]45CO[C@@H]4C[C@H](O)[C@@]3(C)C(=O)[C@H](OC(C)=O)C3=C(C)[C@H](C[C@]2(O)C3(C)C)OC(=O)[C@H](O)[C@@H](NC(=O)c2ccccc2)c2ccccc2C/C=C/C(=O)O5)c1 | – | – | 220 nM | – | – | 8.2 nM | – | 17.7 nM |
| CC(=O)O[C@H]1C(=O)[C@@]2(C)[C@@H]3[C@H](OC(=O)c4ccccc4)[C@]4(O)C[C@H](OC(=O)[C@H](O)[C@@H](NC(=O)OC(C)(C)C)c5ccccc5/C=C/CC(=O)O[C@]35CO[C@@H]5C[C@@H]2O)C(C)=C1C4(C)C | – | – | 490 nM | – | – | 3.2 nM | – | 1.4 nM |
| C=CCOc1ccccc1[C@H](NC(=O)c1ccccc1)[C@@H](O)C(=O)O[C@H]1C[C@@]2(O)[C@@H](OC(=O)c3ccccc3)[C@@H]3[C@]4(OC(=O)C=C)CO[C@@H]4C[C@H](O)[C@@]3(C)C(=O)[C@H](OC(C)=O)C(=C1C)C2(C)C | – | – | 1200 nM | – | – | 2800 nM | – | 17800 nM |
| C=CC(=O)O[C@@]12CO[C@@H]1C[C@H](O)[C@@]1(C)C(=O)[C@H](OC(C)=O)C3=C(C)[C@@H](OC(=O)[C@H](O)[C@@H](NC(=O)c4ccccc4)c4cccc(C=C)c4)C[C@@](O)([C@@H](OC(=O)c4ccccc4)[C@H]21)C3(C)C | – | – | 1000 nM | – | – | 320 nM | – | 1700 nM |
| COc1cccc(C(=O)O[C@H]2[C@@H]3[C@]45CO[C@@H]4C[C@H](O)[C@@]3(C)C(=O)[C@H](OC(C)=O)C3=C(C)[C@H](C[C@]2(O)C3(C)C)OC(=O)[C@H](O)[C@@H](NC(=O)c2ccccc2)c2ccccc2/C=C/CC(=O)O5)c1 | – | – | 570 nM | – | – | 6 nM | – | 23.7 nM |
| CC(=O)O[C@H]1C(=O)[C@@]2(C)[C@@H]3[C@H](OC(=O)c4ccccc4)[C@]4(O)C[C@H](OC(=O)[C@H](O)[C@@H](NC(=O)c5ccccc5)c5ccccc5OC/C=C/CCC(=O)O[C@]35CO[C@@H]5C[C@@H]2O)C(C)=C1C4(C)C | – | – | 900 nM | – | – | 55 nM | – | 830 nM |
| CC(=O)O[C@H]1C(=O)[C@]2(C)C(O)C[C@H]3OC[C@]34OC(=O)/C=C\Cc3ccccc3[C@H](NC(=O)c3ccccc3)[C@@H](O)C(=O)O[C@H]3C[C@@](O)([C@@H](OC(=O)c5ccccc5)[C@H]42)C(C)(C)C1=C3C (stereo partly specified) | 0.27 nM | 0.13 nM | 300 nM | 1.8 | 0.32 nM | 2.5 nM | 0.84 | 0.3 nM |
| CC(=O)O[C@H]1C(=O)[C@@]2(C)[C@@H]3[C@H](OC(=O)c4ccccc4)[C@]4(O)C[C@H](OC(=O)[C@H](O)[C@@H](NC(=O)c5ccccc5)c5ccccc5OCCCCCC(=O)O[C@]35CO[C@@H]5C[C@@H]2O)C(C)=C1C4(C)C | – | – | 760 nM | – | – | 51 nM | – | 980 nM |
| CC(=O)O[C@H]1C(=O)[C@@]2(C)[C@H]([C@H](OC(=O)c3ccccc3)[C@]3(O)C[C@H](OC(=O)[C@H](O)[C@@H](NC(=O)c4ccccc4)c4ccccc4)C(C)=C1C3(C)C)[C@]1(OC(C)=O)CO[C@@H]1C[C@@H]2O [PACLITAXEL] | 21.5 nM | 157 nM | 500 nM | – | 4.8 nM | 5 nM | – | – |
| CC(=O)O[C@H]1C(=O)[C@@]2(C)[C@@H]3[C@H](OC(=O)c4ccccc4)[C@]4(O)C[C@H](OC(=O)[C@H](O)[C@@H](NC(=O)c5ccccc5)c5cccc(c5)/C=C/CCC(=O)O[C@]35CO[C@@H]5C[C@@H]2O)C(C)=C1C4(C)C | > 300 nM | 157 nM | 1600 nM | 21 | 12.9 nM | 34 nM | >23 | 680 nM |
| CC(=O)O[C@H]1C(=O)[C@@]2(C)[C@@H]3[C@H](OC(=O)c4ccccc4)[C@]4(O)C[C@H](OC(=O)[C@H](O)[C@@H](NC(=O)c5ccccc5)c5ccccc5OC/C=C/CCCCC(=O)O[C@]35CO[C@@H]5C[C@@H]2O)C(C)=C1C4(C)C | – | – | 930 nM | – | – | 500 nM | – | 1840 nM |
| CC(=O)O[C@H]1C(=O)[C@@]2(C)[C@@H]3[C@H](OC(=O)c4ccccc4)[C@]4(O)C[C@H](OC(=O)[C@H](O)[C@@H](NC(=O)c5ccccc5)c5cccc(c5)OC/C=C/CCC(=O)O[C@]35CO[C@@H]5C[C@@H]2O)C(C)=C1C4(C)C | > 300 nM | 196 nM | – | 6.3 | 24.6 nM | – | >12 | 650 nM |
| C=CCCCC(=O)O[C@@]12CO[C@@H]1C[C@H](O)[C@@]1(C)C(=O)[C@H](OC(C)=O)C3=C(C)[C@@H](OC(=O)[C@H](O)[C@@H](NC(=O)c4ccccc4)c4cccc(OCC=C)c4)C[C@@](O)([C@@H](OC(=O)c4ccccc4)[C@H]21)C3(C)C | – | – | 2200 nM | – | – | 4600 nM | – | 7400 nM |
| CC(=O)O[C@H]1C(=O)[C@@]2(C)[C@@H]3[C@H](OC(=O)c4ccccc4)[C@]4(O)C[C@H](OC(=O)[C@H](O)[C@@H](NC(=O)c5ccccc5)c5ccccc5OC/C=C/CCCC(=O)O[C@]35CO[C@@H]5C[C@@H]2O)C(C)=C1C4(C)C | – | – | 530 nM | – | – | 90 nM | – | 440 nM |
| CC(=O)O[C@H]1C(=O)[C@@]2(C)[C@@H]3[C@H](OC(=O)c4ccccc4)[C@]4(O)C[C@H](OC(=O)[C@H](O)[C@@H](NC(=O)c5ccccc5)c5cccc(c5)OCCCCCC(=O)O[C@]35CO[C@@H]5C[C@@H]2O)C(C)=C1C4(C)C | – | – | 3400 nM | – | – | 1000 nM | – | 3600 nM |
| CC(=O)O[C@H]1C(=O)[C@@]2(C)[C@@H]3[C@H](OC(=O)c4ccccc4)[C@]4(O)C[C@H](OC(=O)[C@H](O)[C@@H](NC(=O)c5ccccc5)c5cccc(c5)OCCCC(=O)O[C@]35CO[C@@H]5C[C@@H]2O)C(C)=C1C4(C)C | – | – | 1400 nM | – | – | 53 nM | – | 700 nM |
| CC(=O)O[C@H]1C(=O)[C@@]2(C)[C@@H]3[C@H](OC(=O)c4ccccc4)[C@]4(O)C[C@H](OC(=O)[C@H](O)[C@@H](NC(=O)c5ccccc5)c5ccccc5/C=C/CC(=O)O[C@]35CO[C@@H]5C[C@@H]2O)C(C)=C1C4(C)C | – | – | 330 nM | – | – | 3.1 nM | – | 0.5 nM |
| CC(=O)O[C@H]1C(=O)[C@@]2(C)[C@@H]3[C@H](OC(=O)c4ccccc4)[C@]4(O)C[C@H](OC(=O)[C@H](O)[C@@H](NC(=O)c5ccccc5)c5cccc(c5)OC/C=C\C(=O)O[C@]35CO[C@@H]5C[C@@H]2O)C(C)=C1C4(C)C | – | – | 4600 nM | – | – | 580 nM | – | 6300 nM |
| C=CCc1ccccc1[C@H](NC(=O)c1ccccc1)[C@@H](O)C(=O)O[C@H]1C[C@@]2(O)[C@@H](OC(=O)c3ccccc3)[C@@H]3[C@]4(OC(=O)C=C)CO[C@@H]4C[C@H](O)[C@@]3(C)C(=O)[C@H](OC(C)=O)C(=C1C)C2(C)C | – | – | 1400 nM | – | – | 550 nM | – | 1300 nM |
